# Assay results published in ChEMBL document CHEMBL2311279, “Discovery of a new series of [1,2,4]triazolo[4,3-a]quinoxalines as dual phosphodiesterase 2/phosphodiesterase 10 (PDE2/PDE10) inhibitors” (Bioorg Med Chem Lett, 2013).
# Tests used:
# [1] = target: cGMP-dependent 3',5'-cyclic phosphodiesterase (Homo sapiens, UniProt O00408); assay: Inhibition of human recombinant PDE2A expressed in Sf9 cells by scintillation proximity assay
# [2] = Drug level in Wistar rat brain at 10 mg/kg, po after 1 hr; assay type: ADME, organism-based; parameters: dose 10 mg/kg, route oral; conditions: read-out: Drug uptake
# In short: (§1)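 Male rats dosed once at 10 mg/kg, subcutaneously or orally. Vehicle was mostly 20% HP-b-CD at pH 4, with some dosing in 0.5% methocel suspension or H2O + tartaric acid. Brain (ng/g) and plasma (ng/mL) were sampled 1 h after dosing, and the brain/plasma ratio was derived from these. Values are geometric means of at least two runs ± SEM.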
# [3] = Plasma concentration in Wistar rat at 10 mg/kg, po after 1 hr; assay type: ADME, organism-based; parameters: dose 10 mg/kg, route oral; in short: as §1
# [4] = Ratio of drug level brain to plasma in Wistar rat at 10 mg/kg, po after 1 hr; assay type: ADME, organism-based; parameters: dose 10 mg/kg, route oral; conditions: read-out: BPR; in short: as §1
# [5] = Drug level in Wistar rat brain at 10 mg/kg, sc after 1 hr; assay type: ADME, organism-based; parameters: dose 10 mg/kg, route subcutaneous; conditions: read-out: Drug uptake; in short: as §1
# [6] = Plasma concentration in Wistar rat at 10 mg/kg, sc after 1 hr; assay type: ADME, organism-based; parameters: dose 10 mg/kg, route subcutaneous; in short: as §1
# [7] = Ratio of drug level brain to plasma in Wistar rat at 10 mg/kg, sc after 1 hr; assay type: ADME, organism-based; parameters: dose 10 mg/kg, route subcutaneous; conditions: read-out: BPR; in short: as §1
# [8] = Plasma concentration in Sprague-Dawley rat at 10 mg/kg, po after 1 hr; assay type: ADME, organism-based; parameters: dose 10 mg/kg, route oral; in short: as §1
# [9] = Ratio of drug level brain to plasma in Sprague-Dawley rat at 10 mg/kg, po after 1 hr; assay type: ADME, organism-based; parameters: dose 10 mg/kg, route oral; conditions: read-out: BPR; in short: as §1
# [10] = Drug level in Sprague-Dawley rat brain at 10 mg/kg, po after 1 hr; assay type: ADME, organism-based; parameters: dose 10 mg/kg, route oral; conditions: read-out: Drug uptake; in short: as §1
# [11] = target: High affinity 3',5'-cyclic-AMP phosphodiesterase 7A (Homo sapiens, UniProt Q13946); assay: Inhibition of human recombinant PDE7A expressed in Sf9 cells by scintillation proximity assay
# Striatum = assay: Drug uptake in Wistar rat striatum at 0.03 mg/kg, iv after 2 to 30 mins; assay type: ADME, organism-based; parameters: dose 0.03 mg/kg, route intravenous; conditions: in vivo
# In short: (§2)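 Male Wistar rats (180–200 g) received 0.03 mg/kg i.v. and were killed at 2, 5, 10 and 30 min, with 3 rats per time point. Brains were rapidly removed and dissected into striatum, hippocampus and whole cortex. Each region was homogenized by ultrasonic probe in 4 volumes of 75% acetonitrile and centrifuged, then drug was quantified by LC-MS.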
# [12] = Drug level in Sprague-Dawley rat brain at 10 mg/kg, sc after 1 hr; assay type: ADME, organism-based; parameters: dose 10 mg/kg, route subcutaneous; conditions: read-out: Drug uptake; in short: as §1
# Hippocampus = assay: Drug uptake in Wistar rat hippocampus at 0.03 mg/kg, iv after 2 to 30 mins; assay type: ADME, organism-based; parameters: dose 0.03 mg/kg, route intravenous; conditions: in vivo; in short: as §2
# [13] = Plasma concentration in Sprague-Dawley rat at 10 mg/kg, sc after 1 hr; assay type: ADME, organism-based; parameters: dose 10 mg/kg, route subcutaneous; in short: as §1
# [14] = target: cGMP-inhibited 3',5'-cyclic phosphodiesterase 3B (Homo sapiens, UniProt Q13370); assay: Inhibition of human recombinant PDE3B expressed in Sf9 cells by scintillation proximity assay
# [15] = target: cGMP-inhibited 3',5'-cyclic phosphodiesterase 3A (Homo sapiens, UniProt Q14432); assay: Inhibition of human recombinant PDE3A expressed in Sf9 cells by scintillation proximity assay
# [16] = target: Dual 3',5'-cyclic-AMP and -GMP phosphodiesterase 11A (Homo sapiens, UniProt Q9HCR9); assay: Inhibition of human recombinant PDE11A expressed in Sf9 cells by scintillation proximity assay
# [17] = Ratio of drug level brain to plasma in Sprague-Dawley rat at 10 mg/kg, sc after 1 hr; assay type: ADME, organism-based; parameters: dose 10 mg/kg, route subcutaneous; conditions: read-out: BPR; in short: as §1
# Cortex = assay: Drug uptake in Wistar rat cortex at 0.03 mg/kg, iv after 2 to 30 mins; assay type: ADME, organism-based; parameters: dose 0.03 mg/kg, route intravenous; conditions: in vivo; in short: as §2
# [18] = target: 3',5'-cyclic-AMP phosphodiesterase 4A (Homo sapiens, UniProt P27815); assay: Inhibition of human recombinant PDE4A expressed in Sf9 cells by scintillation proximity assay
# [19] = target: Dual specificity calcium/calmodulin-dependent 3',5'-cyclic nucleotide phosphodiesterase 1B (Homo sapiens, UniProt Q01064); assay: Inhibition of human recombinant PDE1B expressed in Sf9 cells by scintillation proximity assay
# Phosphodiesterase 6 = assay: Inhibition of human recombinant PDE6AB expressed in Sf9 cells by scintillation proximity assay
# [20] = target: High affinity cGMP-specific 3',5'-cyclic phosphodiesterase 9A (Homo sapiens, UniProt O76083); assay: Inhibition of human recombinant PDE9A expressed in Sf9 cells by scintillation proximity assay
# [21] = target: cGMP-specific 3',5'-cyclic phosphodiesterase (Homo sapiens, UniProt O76074); assay: Inhibition of human recombinant PDE5A expressed in Sf9 cells by scintillation proximity assay
# [22] = Selectivity ratio of IC50 for rat PDE10A to IC50 for human recombinant PDE2A
# In short: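 Inhibition of rat PDE10A and human PDE2A enzymes measured in vitro. IC50 values are mean ± SD of at least two experiments unless otherwise specified. The ratio is rat PDE10A IC50 divided by human PDE2A IC50.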
# Sequence of cGMP-dependent 3',5'-cyclic phosphodiesterase (O00408 whole entry): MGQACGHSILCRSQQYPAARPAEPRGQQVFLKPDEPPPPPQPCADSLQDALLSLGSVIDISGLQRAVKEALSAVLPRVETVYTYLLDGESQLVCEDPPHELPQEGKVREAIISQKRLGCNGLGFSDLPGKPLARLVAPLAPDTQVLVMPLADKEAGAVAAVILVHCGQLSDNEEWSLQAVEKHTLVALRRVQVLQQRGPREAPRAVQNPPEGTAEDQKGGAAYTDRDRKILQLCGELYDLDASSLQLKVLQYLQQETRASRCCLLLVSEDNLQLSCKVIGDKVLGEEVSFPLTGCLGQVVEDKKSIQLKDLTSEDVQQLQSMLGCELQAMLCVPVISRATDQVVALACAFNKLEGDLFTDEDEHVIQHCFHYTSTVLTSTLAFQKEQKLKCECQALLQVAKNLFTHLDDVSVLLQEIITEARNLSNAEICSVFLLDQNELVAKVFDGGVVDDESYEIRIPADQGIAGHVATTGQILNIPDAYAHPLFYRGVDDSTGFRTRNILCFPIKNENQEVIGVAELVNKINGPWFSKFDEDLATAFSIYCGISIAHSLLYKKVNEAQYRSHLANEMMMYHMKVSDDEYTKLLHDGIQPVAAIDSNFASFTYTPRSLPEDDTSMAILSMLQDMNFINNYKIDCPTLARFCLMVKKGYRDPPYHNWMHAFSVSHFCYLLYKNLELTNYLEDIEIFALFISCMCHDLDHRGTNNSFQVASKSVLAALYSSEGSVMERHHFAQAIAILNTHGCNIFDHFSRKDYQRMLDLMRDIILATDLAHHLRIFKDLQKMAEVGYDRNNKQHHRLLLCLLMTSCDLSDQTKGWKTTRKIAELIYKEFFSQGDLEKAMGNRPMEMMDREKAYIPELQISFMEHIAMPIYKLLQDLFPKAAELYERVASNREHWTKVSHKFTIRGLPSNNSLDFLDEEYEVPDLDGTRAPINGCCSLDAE
# Sequence of High affinity cGMP-specific 3',5'-cyclic phosphodiesterase 9A (O76083 whole entry): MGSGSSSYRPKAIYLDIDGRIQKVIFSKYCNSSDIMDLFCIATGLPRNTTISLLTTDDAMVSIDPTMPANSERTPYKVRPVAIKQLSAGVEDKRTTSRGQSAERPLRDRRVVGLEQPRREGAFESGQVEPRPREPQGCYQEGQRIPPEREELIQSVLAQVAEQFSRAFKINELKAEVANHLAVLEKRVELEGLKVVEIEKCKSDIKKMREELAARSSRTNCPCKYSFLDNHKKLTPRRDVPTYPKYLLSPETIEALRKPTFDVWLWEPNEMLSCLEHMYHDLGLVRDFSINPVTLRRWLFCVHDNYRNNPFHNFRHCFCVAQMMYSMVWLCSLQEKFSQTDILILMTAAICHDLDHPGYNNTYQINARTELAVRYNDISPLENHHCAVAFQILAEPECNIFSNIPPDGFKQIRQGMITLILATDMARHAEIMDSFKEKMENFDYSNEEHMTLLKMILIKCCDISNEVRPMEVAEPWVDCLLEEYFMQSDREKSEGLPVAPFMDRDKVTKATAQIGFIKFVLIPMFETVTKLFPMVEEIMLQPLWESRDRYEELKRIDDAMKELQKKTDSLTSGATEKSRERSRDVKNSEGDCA
# Sequence of Dual 3',5'-cyclic-AMP and -GMP phosphodiesterase 11A (Q9HCR9 whole entry): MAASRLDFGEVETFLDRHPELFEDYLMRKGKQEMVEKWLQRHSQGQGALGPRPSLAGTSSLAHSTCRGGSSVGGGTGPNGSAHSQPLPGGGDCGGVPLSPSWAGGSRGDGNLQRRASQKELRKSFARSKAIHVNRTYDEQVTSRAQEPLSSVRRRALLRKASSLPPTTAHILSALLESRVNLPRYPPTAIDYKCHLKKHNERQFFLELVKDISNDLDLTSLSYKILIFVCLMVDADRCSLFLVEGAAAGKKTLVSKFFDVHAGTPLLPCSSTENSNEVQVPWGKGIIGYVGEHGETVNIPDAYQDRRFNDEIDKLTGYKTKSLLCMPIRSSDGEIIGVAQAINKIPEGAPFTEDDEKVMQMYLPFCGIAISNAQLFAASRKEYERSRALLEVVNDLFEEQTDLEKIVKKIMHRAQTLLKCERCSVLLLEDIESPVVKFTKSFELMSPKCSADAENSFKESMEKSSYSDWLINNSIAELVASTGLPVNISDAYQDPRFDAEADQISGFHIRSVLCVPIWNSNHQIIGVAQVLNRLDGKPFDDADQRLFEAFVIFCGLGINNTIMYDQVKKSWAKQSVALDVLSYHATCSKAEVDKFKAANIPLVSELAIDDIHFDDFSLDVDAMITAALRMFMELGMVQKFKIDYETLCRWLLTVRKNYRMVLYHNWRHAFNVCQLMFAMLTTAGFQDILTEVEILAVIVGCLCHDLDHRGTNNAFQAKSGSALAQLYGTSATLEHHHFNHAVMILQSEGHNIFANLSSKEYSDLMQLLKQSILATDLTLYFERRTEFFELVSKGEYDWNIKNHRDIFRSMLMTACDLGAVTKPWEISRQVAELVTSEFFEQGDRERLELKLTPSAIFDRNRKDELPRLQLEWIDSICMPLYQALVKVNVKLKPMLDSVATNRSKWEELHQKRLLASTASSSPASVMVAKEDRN
# Sequence of High affinity 3',5'-cyclic-AMP phosphodiesterase 7A (Q13946 whole entry): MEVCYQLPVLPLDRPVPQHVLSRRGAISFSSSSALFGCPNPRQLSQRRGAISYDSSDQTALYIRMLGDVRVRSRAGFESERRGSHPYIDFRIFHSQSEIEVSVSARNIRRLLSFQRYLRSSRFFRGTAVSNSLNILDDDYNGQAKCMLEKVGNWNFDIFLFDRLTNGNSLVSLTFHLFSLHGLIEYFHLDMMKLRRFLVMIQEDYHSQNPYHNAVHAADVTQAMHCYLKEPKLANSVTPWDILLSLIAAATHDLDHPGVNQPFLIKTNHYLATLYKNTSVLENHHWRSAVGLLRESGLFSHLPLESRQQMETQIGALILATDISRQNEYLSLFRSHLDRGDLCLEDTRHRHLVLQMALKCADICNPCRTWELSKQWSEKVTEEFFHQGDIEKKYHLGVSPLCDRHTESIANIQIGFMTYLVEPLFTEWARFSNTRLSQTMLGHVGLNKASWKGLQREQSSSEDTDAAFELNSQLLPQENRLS
# Sequence of cGMP-inhibited 3',5'-cyclic phosphodiesterase 3B (Q13370 whole entry): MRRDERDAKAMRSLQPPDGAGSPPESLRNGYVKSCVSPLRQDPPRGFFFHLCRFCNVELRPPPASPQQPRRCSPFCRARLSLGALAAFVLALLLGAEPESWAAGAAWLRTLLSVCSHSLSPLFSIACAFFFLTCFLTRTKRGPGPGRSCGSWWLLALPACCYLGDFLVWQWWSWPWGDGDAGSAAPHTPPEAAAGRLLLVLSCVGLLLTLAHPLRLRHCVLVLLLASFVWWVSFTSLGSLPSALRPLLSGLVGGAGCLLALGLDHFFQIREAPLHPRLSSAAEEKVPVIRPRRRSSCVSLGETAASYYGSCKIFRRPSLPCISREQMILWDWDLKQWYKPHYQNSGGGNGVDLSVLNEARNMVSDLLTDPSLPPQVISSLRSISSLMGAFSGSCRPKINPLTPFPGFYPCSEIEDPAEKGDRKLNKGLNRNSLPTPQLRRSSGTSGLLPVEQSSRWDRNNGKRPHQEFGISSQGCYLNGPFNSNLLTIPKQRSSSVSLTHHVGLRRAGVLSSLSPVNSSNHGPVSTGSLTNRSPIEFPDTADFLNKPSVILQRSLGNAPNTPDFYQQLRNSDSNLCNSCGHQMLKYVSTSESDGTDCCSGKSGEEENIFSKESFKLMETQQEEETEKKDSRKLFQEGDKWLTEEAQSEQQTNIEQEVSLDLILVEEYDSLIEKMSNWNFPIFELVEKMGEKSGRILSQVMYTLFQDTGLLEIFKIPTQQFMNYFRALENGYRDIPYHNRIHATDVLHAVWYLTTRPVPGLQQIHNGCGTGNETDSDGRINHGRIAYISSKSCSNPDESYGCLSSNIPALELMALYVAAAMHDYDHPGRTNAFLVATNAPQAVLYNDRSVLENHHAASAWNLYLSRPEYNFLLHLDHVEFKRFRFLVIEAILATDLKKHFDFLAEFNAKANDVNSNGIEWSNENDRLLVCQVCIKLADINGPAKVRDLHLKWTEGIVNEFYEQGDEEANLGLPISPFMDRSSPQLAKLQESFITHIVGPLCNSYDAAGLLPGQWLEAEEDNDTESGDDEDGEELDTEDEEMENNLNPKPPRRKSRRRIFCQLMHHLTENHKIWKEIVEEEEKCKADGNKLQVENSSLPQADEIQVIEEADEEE
# Sequence of Dual specificity calcium/calmodulin-dependent 3',5'-cyclic nucleotide phosphodiesterase 1B (Q01064 whole entry): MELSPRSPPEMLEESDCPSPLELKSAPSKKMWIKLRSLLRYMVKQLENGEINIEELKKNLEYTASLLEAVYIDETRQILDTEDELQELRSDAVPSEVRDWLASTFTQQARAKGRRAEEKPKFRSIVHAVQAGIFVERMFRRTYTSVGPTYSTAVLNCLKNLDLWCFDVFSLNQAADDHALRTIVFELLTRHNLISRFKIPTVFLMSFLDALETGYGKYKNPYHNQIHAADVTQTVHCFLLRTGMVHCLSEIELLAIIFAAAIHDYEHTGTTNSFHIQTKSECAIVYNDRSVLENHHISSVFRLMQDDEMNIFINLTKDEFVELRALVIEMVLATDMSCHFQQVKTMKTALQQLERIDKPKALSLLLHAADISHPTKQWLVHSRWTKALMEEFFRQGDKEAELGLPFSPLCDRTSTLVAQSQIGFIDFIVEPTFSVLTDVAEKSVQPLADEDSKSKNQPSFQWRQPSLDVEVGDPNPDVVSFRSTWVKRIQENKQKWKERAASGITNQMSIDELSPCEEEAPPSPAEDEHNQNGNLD
smiles,measurement,setting,value
Cc1nc2ccc(CN3CCN(C)CC3)cc2n2c(-c3ccccc3Cl)nnc12,IC50,[1],7.1 nM
CCNC(=O)c1ccc2nc(C)c3nnc(-c4ccccc4Cl)n3c2c1,concentration at 1 h,[2],185 ng/g
same,concentration at 1 h,[3],1880 ng/mL
same,Kp at 1 h,[4],0.11
Cc1nc2ccc(C(=O)NCCN3CCCC3)cc2n2c(-c3ccccc3Cl)nnc12,IC50,[1],2.2 nM
same,concentration at 1 h,[5],143 ng/g
same,concentration at 1 h,[6],1070 ng/mL
same,Kp at 1 h,[7],0.14
CCNC(=O)c1ccc2nc(C)c3nnc(-c4cncc(OC)c4)n3c2c1,concentration at 1 h,[8],467 ng/mL
same,Kp at 1 h,[9],0.034
same,concentration at 1 h,[10],16 ng/g
Cc1nc2ccc(CN3CCCC(CO)C3)cc2n2c(-c3ccccc3Cl)nnc12 (centres undefined),concentration at 1 h,[5],99 ng/g
same,concentration at 1 h,[6],569 ng/mL
same,Kp at 1 h,[7],0.18
Cc1nc2ccc(C(=O)NCCc3ccccc3)cc2n2c(-c3ccccc3Cl)nnc12,IC50,[1],1.7 nM
Cc1nc2ccc(C(=O)N(C)Cc3ccccc3)cc2n2c(-c3ccccc3Cl)nnc12,IC50,[1],19 nM
Cc1nc2ccc(CN3CCOCC3)cc2n2c(-c3ccccc3Cl)nnc12,IC50,[1],2.8 nM
same,IC50,[11],1910 nM
same,Drug uptake,Striatum,Active
same,concentration at 1 h,[12],189 ng/g
same,Drug uptake,Hippocampus,Active
same,concentration at 1 h,[13],299 ng/mL
same,IC50,[14],> 10000 nM
same,IC50,[15],7760 nM
same,IC50,[16],> 10000 nM
same,Kp at 1 h,[17],0.62
same,Drug uptake,Cortex,Active
same,IC50,[18],> 10000 nM
same,IC50,[19],4900 nM
same,IC50,Phosphodiesterase 6,2280 nM
same,IC50,[20],> 10000 nM
same,IC50,[21],> 10000 nM
CCNCc1ccc2nc(C)c3nnc(-c4ccccc4Cl)n3c2c1,concentration at 1 h,[12],628 ng/g
same,concentration at 1 h,[13],845 ng/mL
same,Kp at 1 h,[17],0.73
CCOC(=O)c1ccc2nc(C)c3nnc(-c4ccccc4Cl)n3c2c1,IC50,[1],4.4 nM
CCNC(=O)c1ccc2nc(C)c3nnc(-c4ccccc4F)n3c2c1,IC50,[1],2.8 nM
CCNC(=O)c1ccc2nc(C)c3nnc(-c4cnccc4C)n3c2c1,concentration at 1 h,[12],98 ng/g
same,concentration at 1 h,[13],2800 ng/mL
same,Kp at 1 h,[17],0.036
CCNC(=O)c1ccc2nc(C)c3nnc(-c4ccccc4OC)n3c2c1,IC50,[1],5.9 nM
Cc1nc2ccc(C(=O)NCCN3CCOCC3)cc2n2c(-c3ccccc3Cl)nnc12,concentration at 1 h,[5],88 ng/g
same,concentration at 1 h,[6],2540 ng/mL
same,Kp at 1 h,[7],0.034
CCNC(=O)c1ccc2nc(C)c3nnc(-c4cccnc4OC)n3c2c1,IC50,[1],28 nM
Cc1nc2ccc(CN3CCC(O)CC3)cc2n2c(-c3ccccc3Cl)nnc12,IC50,[1],9.7 nM
Cc1nc2ccc(C(=O)NCc3ccccc3)cc2n2c(-c3ccccc3Cl)nnc12,IC50,[1],0.38 nM
same,Ratio IC50,[22],32
CCNC(=O)c1ccc2nc(C)c3nnc(-c4ccccn4)n3c2c1,IC50,[1],263 nM
